Measurements pooled from the literature.
Protocols differ between the studies behind these lines.
Target: RAC-beta serine/threonine-protein kinase (AKT2, Homo sapiens, UniProt P31751)

CC(C)(C)c1cc(C=C(C#N)C#N)cc(Br)c1O  remaining activity (enzyme activity, inhibitor; 0.5 µM): 97.7%
Nc1ncc(-c2nc(N3CCOCC3)nc(N3CCOCC3)n2)c(C(F)F)n1  remaining binding (binding, competition with immobilised ligand; 10 µM): 100%
Cn1cc(-c2cccc(N3CCc4c(sc5c4CC(C)(C)C5)C3=O)c2CO)cc(Nc2ccncn2)c1=O  inhibition (enzyme activity, inhibitor; 1 µM): 2%
O=c1[nH]c2ccccc2n1C1CCN(Cc2ccc(-c3[nH]c4cc5ncnc5cc4nc3-c3ccccc3)cc2)CC1  remaining signal (cell-free assay; 0.5 µM): 96.8%
Cn1cncc1[C@@](O)(COc1ccc(C#N)cc1-c1ccc(OC(F)(F)F)cc1)c1ccc(C#N)cc1  remaining binding (cell-free assay, competition with immobilised ligand; 1 µM): 78%
COc1cc(Nc2ncc(F)c(Nc3ccc4c(n3)NC(=O)C(C)(C)O4)n2)cc(OC)c1OC  inhibition (binding; 10 µM): 0%
N#CC1(c2ccccn2)CCN(Cc2cc(C(=O)O)c(=O)n3ccccc23)CC1  remaining binding (cell-free assay, competition with immobilised ligand; 1 µM): 73%
Cn1cc(-c2cc(F)cc(N3CCn4c(cc5c4CCCC5)C3=O)c2CO)cc(Nc2ccc(N3CCN(C4COC4)CC3)cn2)c1=O  inhibition (enzyme activity, inhibitor; 0.1 µM): 9%
C#Cc1n[nH]c2c(-c3cn(C(C)c4ccccn4)c(=O)[nH]c3=O)cc(F)cc12 (centres unmarked)  inhibition (enzyme activity, inhibitor; 1 µM): 2%
COc1ncccc1-c1cnn2ccc(N3CCN(C(=O)OC(C)C)CC3)nc12  remaining binding (binding, competition with immobilised ligand; 1 µM): 98%
Cc1nn(C)cc1-c1nc2c(N3CCN(Cc4ccc(Cl)cc4)CC3)c(Cl)cnc2[nH]1  remaining binding (binding, competition with immobilised ligand; 1 µM): 100%
